These entries were drawn from the full list.
Apaf-1 act – activators of human Apaf-1 apoptosome. Apaf-1 apoptosome caspase-3 activation, DEVD-Rh110 fluorescence; stronger effect = lower value. O14727. 0.31% of 330,000 active. activity change, negative = activation, % at 20 µM;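 active means activity change at or below -40% at 20 µM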
Target sequence (O14727 whole entry, looked up): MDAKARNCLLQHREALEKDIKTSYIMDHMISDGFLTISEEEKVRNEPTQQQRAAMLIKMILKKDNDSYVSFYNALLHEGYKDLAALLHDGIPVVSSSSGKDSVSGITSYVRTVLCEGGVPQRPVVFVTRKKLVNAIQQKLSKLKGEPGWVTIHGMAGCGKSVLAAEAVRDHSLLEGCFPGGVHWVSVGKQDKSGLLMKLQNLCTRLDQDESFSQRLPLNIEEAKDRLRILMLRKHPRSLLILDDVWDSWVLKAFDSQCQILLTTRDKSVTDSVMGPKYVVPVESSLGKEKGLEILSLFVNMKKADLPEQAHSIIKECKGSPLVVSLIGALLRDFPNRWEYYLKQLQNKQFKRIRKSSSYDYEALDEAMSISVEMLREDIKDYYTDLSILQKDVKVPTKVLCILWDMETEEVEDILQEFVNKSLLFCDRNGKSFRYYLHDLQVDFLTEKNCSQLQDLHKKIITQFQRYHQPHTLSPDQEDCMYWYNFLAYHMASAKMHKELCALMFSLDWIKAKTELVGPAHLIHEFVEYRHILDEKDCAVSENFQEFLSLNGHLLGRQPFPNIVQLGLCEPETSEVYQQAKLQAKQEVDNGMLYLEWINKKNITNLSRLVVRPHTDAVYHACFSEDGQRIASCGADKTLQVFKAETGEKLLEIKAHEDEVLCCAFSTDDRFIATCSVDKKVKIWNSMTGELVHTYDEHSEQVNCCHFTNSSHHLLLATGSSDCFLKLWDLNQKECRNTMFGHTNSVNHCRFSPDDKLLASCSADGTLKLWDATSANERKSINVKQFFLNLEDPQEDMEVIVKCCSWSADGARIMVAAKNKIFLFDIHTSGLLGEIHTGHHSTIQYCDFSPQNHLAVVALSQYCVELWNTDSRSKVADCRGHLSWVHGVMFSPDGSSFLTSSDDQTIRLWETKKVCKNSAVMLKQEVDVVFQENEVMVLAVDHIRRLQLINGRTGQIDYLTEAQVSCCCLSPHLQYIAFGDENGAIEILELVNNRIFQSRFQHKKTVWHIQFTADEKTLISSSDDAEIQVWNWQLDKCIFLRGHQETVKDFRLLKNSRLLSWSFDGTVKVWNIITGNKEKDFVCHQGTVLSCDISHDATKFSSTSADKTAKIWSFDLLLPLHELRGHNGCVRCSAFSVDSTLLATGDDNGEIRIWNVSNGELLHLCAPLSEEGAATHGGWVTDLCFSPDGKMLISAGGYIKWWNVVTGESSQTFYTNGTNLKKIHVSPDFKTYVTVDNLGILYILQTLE
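System: Reconstituted apoptosome of Apaf-1, cytochrome c, caspase-9, procaspase-3 | Reagent: dATP, cytochrome c, and (Z-DEVD)2-Rh110 caspase-3 substrate | Times: 30 min compound preincubation and 50 min reaction, both room temperature | Detection: Caspase-3-released Rh110 fluorescence, 540 nm emission, 480 nm excitation | Measure: Caspase-3 activity via Apaf-1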
Rh110 interf act – Rh110 signal interference in Apaf-1 activator counter-screen. shares compounds with Apaf-1 act. Rh110 fluorescence interference, quenched caspase reaction, Ex480/Em540. fluorescence interference (activity change), % at 20 µM, hits read low. 980 tested, under 10 active;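 active means mean activity change at or below -40% when tested at 20 µM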
Apaf-1 act conf – Apaf-1 (human) activation, single-dose confirmed. shares compounds with Apaf-1 act. reconstituted apoptosome caspase-3 activity, DEVD-Rh110 fluorescence; stronger effect = lower value. activity change, negative = activation, % at 20 µM. 5% of 980 active;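 active means mean activity change at or below -40%, meaning activation of 40% or more, at 20 µM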
The depositor's hits bear a star; . = not tested or not shown.

SMILES	Apaf-1 act	Rh110 interf act	Apaf-1 act conf
CCOc1ccc(-n2nc3ccc(N)cc3n2)cc1	84	.	.
COC(=O)Nc1nnc(COc2ccccc2)s1	-573*	6	11
CCN(C(=O)Cn1c(=O)n2nc(CCn3nc(C)cc3C)nc2c2ccccc21)c1cccc(C)c1	-291*	9	16
COc1ccc(N=C2C(=Nc3ccc(OC)cc3)N(c3ccc(OC)cc3)C(=S)N2c2ccccc2)cc1	75	.	.
S=c1[nH]c2cc(Cl)c3cccnc3c2o1	46	.	.
CCCNS(=O)(=O)c1ccc(CCC(=O)N2CCCCC2)cc1	-511*	-2	8
Cc1ccc(/C=C/c2onc(C)c2S(=O)(=O)N2CCC(C(=O)N3CCN(C)CC3)CC2)cc1	45	.	.
Cc1ccc(C=Nc2ccc(N(C)C)cc2)o1	51	.	.
COC(=O)c1cccc(C23CC4(C2)[C@H](CN(CC2CCCCC2)[C@@H]4c2ccccc2)C3c2ccccc2)c1 (stereo partly drawn)	40	.	.
COc1cccc(Cn2c(N)c(C#N)c3nc4ccccc4nc32)c1OC	92	.	.
CCc1ccc(NC2=CC(=O)C(=O)c3ccccc32)cc1	92	.	.
CC(=O)c1cc(F)c(N2CCN(CCC#N)CC2)cc1C	-456*	9	13
Cc1cccc(CC(=O)Nc2ccon2)c1	-278*	6	8
CC1=NN(Cc2ccccc2)C(=O)C1	65	.	.
CCc1cccc2c(C#N)cn(CCOc3ccccc3OC)c12	-104*	3	17
C#CCOCCOCCOCCNc1nc(N2CCN(C(=O)CCCCCCCCCCNC(=O)Cn3cc(CCCCCN)nn3)CC2)nc(N2CCN(C(=O)CCCCCCCCCCNC(=O)[C@H]([C@@H](C)CC)n3cc(CCCCCN)nn3)CC2)n1	74	.	.
C#CCOCCOCCOCCNc1nc(N2CCN(C(=O)CCCCCCCCCCNC(=O)[C@H](CCCCN)n3cc(CCO)nn3)CC2)nc(N2CCN(C(=O)CCCCCCCCCCNC(=O)[C@@H]([C@H](C)O)n3cc(C)nn3)CC2)n1	59	.	.
CCn1c2ccccc2c2cc(NC(C)=O)ccc21	-226*	-1	-1
COc1cc2c(cc1OC)C1=C(C#N)CCC(=O)N1CC2	50	.	.
O=C(O)c1ccc(NC2=C(n3nnc4ccccc43)C(=O)c3ccccc3C2=O)cc1	73	.	.
COc1ccc(SC[C@H](C)CN2CC[C@H](NC(=O)OCc3ccccc3)CCC2=O)cc1	70	.	.
CC(=O)N1CCN(c2ccc(NCc3ccc(-c4cccc(Cl)c4)o3)cc2)CC1	43	.	.
CCOc1ccc(-n2c(SCc3ccc([N+](=O)[O-])cc3)nnc2-c2ccc(OC)cc2)cc1	-304*	-4	18
NS(=O)(=O)c1ccc2c(c1)C1C=CCC1C(C1CC=CCC1)N2 (stereo not drawn)	47	.	.
N/C(=N\OC(=O)c1ccc(Cl)cc1Cl)c1cccnc1	76	.	.
SMILES	Apaf-1 act	Rh110 interf act	Apaf-1 act conf
COc1ccc(/C=N/Nc2cc(C)nc3ccc(OC)cc23)c(OC)c1	43	.	.
O=C(O)CC1S/C(=N/N=C/c2ccc(-c3ccc(Cl)cc3[N+](=O)[O-])o2)NC1=O (stereo not drawn)	52	.	.
Cc1nc2sccn2c(=O)c1CCN1CCC(=C(c2ccccc2)c2ccc(F)cc2)CC1	42	.	.
CNC[C@H](CC1CCCCC1)NC[C@H](Cc1ccccc1)NCCC12CC3CC(CC(C3)C1)C2	74	.	.
CN(CC(=O)Nc1ccc(Cl)c(C(F)(F)F)c1)C(=O)CC1Sc2ccccc2NC1=O (stereo not drawn)	51	.	.
CC(=O)Nc1ccc(S(=O)(=O)NC2=C(N3CCN(C)CC3)C(=O)c3ccccc3C2=O)cc1	60	.	.
Cc1ccc(NC(=O)c2ccc(OC(=O)COc3ccc(Cl)cc3C)cc2)cc1	-486*	-6	8
COc1ccc(NS(=O)(=O)c2ccc(C)c(NC(=O)CN3C(=O)NC4(CCCC4)C3=O)c2)cc1	82	.	.
